# Reference: paper PMC6843711 (ACS Omega, 2019)
# Experiments:
# [1] = DPPH free radical scavenging assay
# In short: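 Methanolic test compound at 0.2–1.0 μg/mL was mixed with 0.004% methanolic DPPH and kept in the dark for 30 min. Absorbance was read at 517 nm. Compound solution without DPPH served as blank and DPPH alone as control. Percent inhibition was derived from absorbance with and without antioxidant. Each measurement was repeated three times.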
# diabetic mice [2] = assay: Blood glucose levels in diabetic mice; type: in vivo; conditions: LOQ = 20 mM
# In short: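 Male mice (about 20 ± 2 g) were randomised into eight groups (n = 5). After an 18 h fast, diabetes was induced with a single ip alloxan dose of 50 mg/kg in 0.5 mL, and diabetic animals served as positive control. Test compound was given ip in 0.5 mL for 1 week, with saline as negative control. Cardiac blood was drawn under diethyl ether, and serum (600g, 15 min) was assayed for glucose. Triplicate; mean ± SD; Kruskal–Wallis, p < 0.05.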
# diabetic mice [3] = assay: Hematological study in vivo; conditions: ip; for Alb / Chlst / Cr / TG / UA: serum
# In short: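 Alloxan-diabetic male mice (single 50 mg/kg ip after 18 h fast; n = 5 per group) received test compound ip for 1 week, with a saline group as control. Cardiac blood was drawn under diethyl ether into 10% EDTA for automated haematology (RBC, WBC, Hb, MCV, MCH, MCHC, PLT, RDW, HCT) and into plain tubes. Serum (600g, 15 min) was assayed for albumin, uric acid, glucose, triglyceride and cholesterol. Triplicate; mean ± SD; Kruskal–Wallis.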
# [4] = read-out: IC50, inhibition of CuSO4-induced oxidation of human LDL; cited from earlier work
Molecule,"Inhibition percent (%), DPPH scavenging ([1]; conc. 0.2 μg mL^–1)","Inhibition percent (%), DPPH scavenging ([1]; conc. 0.4 μg mL^–1)","Inhibition percent (%), DPPH scavenging ([1]; conc. 0.6 μg mL^–1)","Inhibition percent (%), DPPH scavenging ([1]; conc. 0.8 μg mL^–1)","Inhibition percent (%), DPPH scavenging ([1]; conc. 1.0 μg mL^–1)",Mean blood glucose level (diabetic mice [2]; conc. 0.3 mM),Mean blood glucose level (diabetic mice [2]; conc. 0.5 mM),HB (diabetic mice [3]; dose 0.3 mM),HCT (diabetic mice [3]; dose 0.3 mM),MCH (diabetic mice [3]; dose 0.3 mM),MCHC (diabetic mice [3]; dose 0.3 mM),MCV (diabetic mice [3]; dose 0.3 mM),RBC (diabetic mice [3]; dose 0.3 mM),RDW (diabetic mice [3]; dose 0.3 mM),WBC (diabetic mice [3]; dose 0.3 mM),HB (diabetic mice [3]; dose 0.5 mM),HCT (diabetic mice [3]; dose 0.5 mM),MCH (diabetic mice [3]; dose 0.5 mM),MCHC (diabetic mice [3]; dose 0.5 mM),MCV (diabetic mice [3]; dose 0.5 mM),also measured
"O=C1O[C@H]([C@@H](O)CO)C(O)=C1O [AA, Ascorbic Acid, reference compound]",53.13 ± 0.7%,61.22 ± 0.7%,69.18 ± 1%,88.47 ± 0.9%,98.03 ± 2%,–,–,–,–,–,–,–,–,–,–,–,–,–,–,–,–
"Cc1nn(-c2ccccc2)c(Cl)c1C1Nc2ccccc2C(=O)N1c1ccccc1 (stereo not drawn) [Compound 4g, 2-(5-Chloro-3-methyl-1-phenyl-1H-pyrazol-4-yl)-3-phenyl-2,3-dihydroquinazolin-4(1H)-one]",20.71 ± 0.2%,20.32 ± 0.2%,20.51 ± 0.1%,21.16 ± 0.1%,20.62 ± 0.5%,65 ± 2 mM,27 ± 1 mM,–,–,–,–,–,–,–,–,–,–,–,–,–,–
"Cc1ccc(N2C(=O)c3ccccc3NC2c2c(C)nn(-c3ccccc3)c2Cl)cc1 (stereo not drawn) [Compound 4h, 2-(5-Chloro-3-methyl-1-phenyl-1H-pyrazol-4-yl)-3-(p-tolyl)-2,3-dihydroquinazolin-4(1H)-one]",11.42 ± 0.03%,11.44 ± 0.02%,11.46 ± 0.02%,11.48 ± 0.04%,11.50 ± 0.07%,44 ± 1 mM,22 ± 1 mM,14.5 ± 0.1 g/dL,37.1 ± 0.1%,15.8 ± 0.1 ρg,44.0 ± 0.2 g/dL,40.9 μm^3,9.05 10^6/mm^3,21.8 ± 0.03%,5.3 10^3/mm^3,14.2 ± 0.25 g/dL,37.9 ± 0.1%,15.5 ± 0.23 ρg,41.2 ± 0.1 g/dL,40.1 μm^3,RBC (diabetic mice [3]; dose 0.5 mM): 9.92 10^6/mm^3; RDW (diabetic mice [3]; dose 0.5 mM): 23.6 ± 0.02%; WBC (diabetic mice [3]; dose 0.5 mM): 5.6 10^3/mm^3; Alb (diabetic mice [3]; dose 0.3 mM): 2.7 ± 0.04 g/dL; Chlst (diabetic mice [3]; dose 0.3 mM): 64 ± 3.2 mg/dL; Cr (diabetic mice [3]; dose 0.3 mM): 0.41 ± 0.05 mg/dL; TG (diabetic mice [3]; dose 0.3 mM): 127 ± 1.5 mg/dL; UA (diabetic mice [3]; dose 0.3 mM): 61 ± 3 µM; Alb (diabetic mice [3]; dose 0.5 mM): 2.7 ± 0.02 g/dL; Chlst (diabetic mice [3]; dose 0.5 mM): 58 ± 6 mg/dL; Cr (diabetic mice [3]; dose 0.5 mM): 0.4 ± 0.05 mg/dL; TG (diabetic mice [3]; dose 0.5 mM): 109 ± 0.7 mg/dL; UA (diabetic mice [3]; dose 0.5 mM): 62 ± 1.5 µM
"Cc1nn(-c2ccccc2)c(Cl)c1C1Nc2ccccc2C(=O)N1c1ccc(O)cc1 (stereo not drawn) [Compound 4i, 2-(5-Chloro-3-methyl-1-phenyl-1H-pyrazol-4-yl)-3-(4-hydroxyphenyl)-2,3-dihydroquinazolin-4(1H)-one]",80.07 ± 0.77%,81.18 ± 0.5%,83.9 ± 0.1%,85.62 ± 0.3%,86.47 ± 0.27%,44 ± 1 mM,<LOQ,–,–,–,–,–,–,–,–,–,–,–,–,–,–
"Cc1nn(-c2ccccc2)c(Cl)c1C1Nc2ccccc2C(=O)N1c1ccc(Cl)cc1 (stereo not drawn) [Compound 4j, 2-(5-Chloro-3-methyl-1-phenyl-1H-pyrazol-4-yl)-3-(4-chlorophenyl)-2,3-dihydroquinazolin-4(1H)-one]",79.9 ± 0.9%,87.68 ± 0.7%,93.58 ± 1%,99.37 ± 0.7%,102 ± 2%,–,–,14.8 ± 0.34 g/dL,38.6 ± 0.1%,15.7 ± 0.2 ρg,38.6 ± 0.2 g/dL,40.2 μm^3,9.34 10^6/mm^3,22.5 ± 0.01%,7.6 10^3/mm^3,14.8 ± 0.3 g/dL,39.6 ± 0.08%,15.5 ± 0.03 ρg,38.2 ± 0.1 g/dL,39.9 μm^3,PLT (diabetic mice [3]; dose 0.3 mM): 1350 10^3/mm^3; PLT (diabetic mice [3]; dose 0.5 mM): 1326 10^3/mm^3; RBC (diabetic mice [3]; dose 0.5 mM): 9.17 10^6/mm^3; RDW (diabetic mice [3]; dose 0.5 mM): 22.2 ± 0.02%; WBC (diabetic mice [3]; dose 0.5 mM): 8 10^3/mm^3; Alb (diabetic mice [3]; dose 0.3 mM): 2.9 ± 0.02 g/dL; Chlst (diabetic mice [3]; dose 0.3 mM): 66 ± 1.4 mg/dL; Cr (diabetic mice [3]; dose 0.3 mM): 0.41 ± 0.07 mg/dL; TG (diabetic mice [3]; dose 0.3 mM): 123 ± 3 mg/dL; UA (diabetic mice [3]; dose 0.3 mM): 65 ± 2 µM; Alb (diabetic mice [3]; dose 0.5 mM): 2.8 ± 0.01 g/dL; Chlst (diabetic mice [3]; dose 0.5 mM): 62 ± 2.8 mg/dL; Cr (diabetic mice [3]; dose 0.5 mM): 0.41 ± 0.09 mg/dL; TG (diabetic mice [3]; dose 0.5 mM): 116 ± 3 mg/dL; UA (diabetic mice [3]; dose 0.5 mM): 65 ± 2 µM
"Cc1ccc(N2C(=O)c3ccccc3NC2c2c(C)nn(-c3ccccc3)c2Cl)c(C)c1 (stereo not drawn) [Compound 4k, 2-(5-Chloro-3-methyl-1-phenyl-1H-pyrazol-4-yl)-3-(2,4-dimethylphenyl)-2,3-dihydroquinazolin-4(1H)-one]",67.72 ± 0.2%,67.80 ± 0.3%,67.87 ± 0.1%,67.95 ± 0.2%,68.03 ± 0.1%,29 ± 1 mM,–,8.0 ± 0.2 g/dL,18.1 ± 0.1%,15.8 ± 0.1 ρg,44.0 ± 0.2 g/dL,44.9 μm^3,8.05 10^6/mm^3,12.2 ± 0.01%,3.15 10^3/mm^3,10.9 ± 0.1 g/dL,34.9 ± 0.2%,15.8 ± 0.1 ρg,41.2 ± 0.2 g/dL,44.1 μm^3,RBC (diabetic mice [3]; dose 0.5 mM): 7.92 10^6/mm^3; RDW (diabetic mice [3]; dose 0.5 mM): 24.8 ± 0.01%; WBC (diabetic mice [3]; dose 0.5 mM): 2.8 10^3/mm^3; Alb (diabetic mice [3]; dose 0.3 mM): 2.8 ± 0.07 g/dL; Chlst (diabetic mice [3]; dose 0.3 mM): 64 ± 3.2 mg/dL; Cr (diabetic mice [3]; dose 0.3 mM): 0.45 ± 0.05 mg/dL; TG (diabetic mice [3]; dose 0.3 mM): 127 ± 2.5 mg/dL; UA (diabetic mice [3]; dose 0.3 mM): 66 ± 2.7 µM; Alb (diabetic mice [3]; dose 0.5 mM): 2.8 ± 0.03 g/dL; Chlst (diabetic mice [3]; dose 0.5 mM): 60 ± 6 mg/dL; Cr (diabetic mice [3]; dose 0.5 mM): 0.42 ± 0.05 mg/dL; TG (diabetic mice [3]; dose 0.5 mM): 121 ± 4 mg/dL; UA (diabetic mice [3]; dose 0.5 mM): 67 ± 3.3 µM
"Cc1ccc(N2C(=O)c3ccccc3NC2c2c(C)nn(-c3ccccc3)c2Cl)cc1C (stereo not drawn) [Compound 4l, 2-(5-Chloro-3-methyl-1-phenyl-1H-pyrazol-4-yl)-3-(3,4-dimethylphenyl)-2,3-dihydroquinazolin-4(1H)-one]",60.14 ± 0.1%,60.19 ± 0.2%,60.25 ± 0.2%,60.30 ± 0.1%,60.35 ± 0.2%,–,–,–,–,–,–,–,–,–,–,–,–,–,–,–,–
magnolamide,–,–,–,–,–,–,–,–,–,–,–,–,–,–,–,–,–,–,–,–,IC50 [4]: 9.7 µM
